{"source": "ChEMBL document CHEMBL4371071", "about": "“Muscarinic agonist, (±)-quinuclidin-3-yl-(4-fluorophenethyl)(phenyl)carbamate: High affinity, but low subtype selectivity for human M1 - M5 muscarinic acetylcholine receptors” (Bioorg Med Chem Lett, 2019)", "key": {"[1]": {"molecular_target": "T1, Muscarinic acetylcholine receptor M1 (Homo sapiens, UniProt P11229)", "T1 sequence (P11229 whole entry)": "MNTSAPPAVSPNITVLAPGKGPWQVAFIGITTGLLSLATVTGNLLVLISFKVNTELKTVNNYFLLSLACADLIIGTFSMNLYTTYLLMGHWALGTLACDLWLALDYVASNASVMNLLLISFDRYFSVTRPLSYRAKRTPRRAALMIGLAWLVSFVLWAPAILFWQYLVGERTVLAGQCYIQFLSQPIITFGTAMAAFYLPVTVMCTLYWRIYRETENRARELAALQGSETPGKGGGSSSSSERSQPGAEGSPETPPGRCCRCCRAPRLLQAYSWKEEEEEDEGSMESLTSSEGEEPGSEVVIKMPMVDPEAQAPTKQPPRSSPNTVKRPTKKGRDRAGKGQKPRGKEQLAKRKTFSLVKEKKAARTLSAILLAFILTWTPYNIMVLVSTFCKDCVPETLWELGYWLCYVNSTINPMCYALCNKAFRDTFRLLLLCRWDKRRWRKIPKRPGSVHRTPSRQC", "assay": "Displacement of [3H]NMS from human M1 AChR expressed in CHO cell membranes after 1 to 2 hrs by liquid scintillation spectrometry method", "assay_type": "cell-based"}, "[2]": {"molecular_target": "T2, Muscarinic acetylcholine receptor M2 (Homo sapiens) (UniProt P08172)", "T2 sequence (whole entry)": "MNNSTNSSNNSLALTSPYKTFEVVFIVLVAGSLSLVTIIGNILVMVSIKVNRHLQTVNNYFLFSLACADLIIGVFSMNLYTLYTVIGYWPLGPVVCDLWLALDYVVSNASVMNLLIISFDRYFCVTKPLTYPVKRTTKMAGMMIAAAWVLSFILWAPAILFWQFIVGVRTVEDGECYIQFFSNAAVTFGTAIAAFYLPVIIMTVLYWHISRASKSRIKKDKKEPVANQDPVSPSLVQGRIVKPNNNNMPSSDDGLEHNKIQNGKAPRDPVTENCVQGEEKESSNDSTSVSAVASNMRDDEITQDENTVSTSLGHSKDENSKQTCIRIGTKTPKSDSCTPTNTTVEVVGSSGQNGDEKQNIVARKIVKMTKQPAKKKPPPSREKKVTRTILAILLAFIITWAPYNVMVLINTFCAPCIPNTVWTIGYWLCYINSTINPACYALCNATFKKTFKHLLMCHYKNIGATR", "assay": "Displacement of [3H]NMS from human M2 AChR expressed in CHO cell membranes at 100 uM after 1 to 2 hrs by liquid scintillation spectrometry method relative to control", "method_in_brief": "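CHO membranes expressing the human subtype (20 µg protein/well) with 0.3 nM [3H]NMS and analog (1 nM–100 µM) in 50 mM Tris-HCl pH 7.4, 2 h at 25 °C. Filtered on GF/B, washed, counted by scintillation. IC50 taken from curves to give Ki; three independent experiments in duplicate.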"}, "[3]": {"molecular_target": "Muscarinic acetylcholine receptor (Rattus norvegicus) (UniProt P08482+P08483+P08485+P08911+P10980)", "assay": "Agonist activity at muscarinic acetylcholine receptor in superfused rat striatal slices assessed as augmentation of oxotremorine-induced [3H]DA release at 1 to 10 uM preincubated for 35 mins in presence of [3H]DA followed by oxotremorine addition and measured after 25 mins in presence of scopolamine by liquid scintillation spectroscopic method", "assay_type": "[…]", "method_in_brief": "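Rat striatal slices (500 µm) in Krebs' buffer pH 7.4 at 34 °C for 60 min, with 0.1 µM [3H]DA over the final 30 min. Superfused at 0.6 mL/min with 10 µM nomifensine and 10 µM pargyline; 5-min fractions. Basal outflow taken over 15 min, then test agent 35 min, then 100 µM oxotremorine 25 min. Overflow = summed radioactivity minus basal, by scintillation; n = 4–10.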"}, "[4]": {"molecular_target": "Muscarinic acetylcholine receptor M3 (Homo sapiens, UniProt P20309)", "sequence (P20309 whole entry, looked up)": "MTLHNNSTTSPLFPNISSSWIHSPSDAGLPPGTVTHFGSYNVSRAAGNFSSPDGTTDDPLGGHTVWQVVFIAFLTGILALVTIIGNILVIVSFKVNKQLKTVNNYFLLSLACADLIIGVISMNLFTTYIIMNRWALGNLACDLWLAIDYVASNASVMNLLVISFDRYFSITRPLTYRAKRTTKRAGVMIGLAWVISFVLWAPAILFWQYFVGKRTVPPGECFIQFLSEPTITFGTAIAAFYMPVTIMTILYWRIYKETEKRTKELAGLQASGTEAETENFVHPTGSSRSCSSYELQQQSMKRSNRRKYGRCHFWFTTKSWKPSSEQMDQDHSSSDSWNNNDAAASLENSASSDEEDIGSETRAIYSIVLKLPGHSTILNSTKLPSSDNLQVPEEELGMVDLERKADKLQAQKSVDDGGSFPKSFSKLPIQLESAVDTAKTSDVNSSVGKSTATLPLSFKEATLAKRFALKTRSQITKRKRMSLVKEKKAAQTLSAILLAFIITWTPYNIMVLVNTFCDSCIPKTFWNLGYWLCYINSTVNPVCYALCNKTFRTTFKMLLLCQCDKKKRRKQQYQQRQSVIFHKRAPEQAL", "conditions": "CHO, at 100 µM"}, "[5]": {"molecular_target": "T3, Muscarinic acetylcholine receptor M5 (Homo sapiens, UniProt P08912)", "T3 sequence (P08912 whole entry)": "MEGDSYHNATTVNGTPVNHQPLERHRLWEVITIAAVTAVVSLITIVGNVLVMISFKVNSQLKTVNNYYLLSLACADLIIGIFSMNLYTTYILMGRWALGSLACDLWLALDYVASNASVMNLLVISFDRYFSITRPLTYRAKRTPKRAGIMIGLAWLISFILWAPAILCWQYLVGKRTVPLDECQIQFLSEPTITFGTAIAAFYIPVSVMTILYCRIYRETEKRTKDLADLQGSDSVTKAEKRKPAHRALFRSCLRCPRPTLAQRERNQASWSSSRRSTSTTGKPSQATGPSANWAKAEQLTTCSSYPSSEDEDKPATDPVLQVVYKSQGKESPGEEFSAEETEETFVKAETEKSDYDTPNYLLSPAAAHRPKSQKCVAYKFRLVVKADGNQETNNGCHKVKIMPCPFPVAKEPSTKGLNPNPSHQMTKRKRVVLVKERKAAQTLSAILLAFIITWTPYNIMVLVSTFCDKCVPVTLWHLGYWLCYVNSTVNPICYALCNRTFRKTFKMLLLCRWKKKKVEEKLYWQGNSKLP", "assay": "Displacement of [3H]NMS from human M5 AChR expressed in CHO cell membranes after 1 to 2 hrs by liquid scintillation spectrometry method", "method_in_brief": "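CHO membranes expressing human M5 (10 µg protein/well) with 0.3 nM [3H]NMS and analog (1 nM–100 µM) in 50 mM Tris-HCl pH 7.4, 2 h at 25 °C. Filtered on GF/B, counted by scintillation. IC50 converted to Ki; three independent experiments in duplicate.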"}, "[6]": {"molecular_target": "T4, Muscarinic acetylcholine receptor M4 (Homo sapiens) (UniProt P08173)", "T4 sequence (whole entry)": "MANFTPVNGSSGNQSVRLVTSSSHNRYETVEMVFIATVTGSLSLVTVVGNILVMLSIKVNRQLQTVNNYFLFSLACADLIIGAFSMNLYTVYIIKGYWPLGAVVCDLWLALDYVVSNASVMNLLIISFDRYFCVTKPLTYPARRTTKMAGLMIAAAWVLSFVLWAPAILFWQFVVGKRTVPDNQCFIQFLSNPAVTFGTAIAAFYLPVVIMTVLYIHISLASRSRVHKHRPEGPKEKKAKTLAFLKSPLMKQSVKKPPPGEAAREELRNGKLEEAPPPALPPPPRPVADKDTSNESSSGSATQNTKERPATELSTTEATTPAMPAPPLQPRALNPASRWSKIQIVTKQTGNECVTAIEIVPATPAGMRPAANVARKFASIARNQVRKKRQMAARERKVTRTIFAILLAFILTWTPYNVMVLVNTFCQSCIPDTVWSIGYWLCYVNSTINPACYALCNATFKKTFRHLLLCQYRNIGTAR", "assay": "Displacement of [3H]NMS from human M4 AChR expressed in CHO cell membranes at 100 uM after 1 to 2 hrs by liquid scintillation spectrometry method relative to control", "method_in_brief": "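CHO membranes expressing the human subtype (20 µg protein/well) with 0.3 nM [3H]NMS and analog (1 nM–100 µM) in 50 mM Tris-HCl pH 7.4, 2 h at 25 °C. […] Filtered on GF/B, washed, counted by scintillation. IC50 taken from curves to give Ki; three independent experiments in duplicate.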"}}, "note": "Calls of active or inactive are those of the source. No cut-off for these calls is given here."}
{"smiles": "O=C(OC1CN2CCC1CC2)N(CCc1ccc(F)cc1)c1ccccc1", "note": "(racemic)", "values": [{"measurement": "Ki", "setting": "[1]", "value": 2, "unit": "nM"}, {"measurement": "Imax", "setting": "[2]", "value": 100, "unit": "%"}, {"measurement": "Activity", "setting": "[3]", "value": "inactive"}, {"measurement": "Imax", "setting": "[4]", "value": 100, "unit": "%"}, {"measurement": "Ki", "setting": "[5]", "value": 1.8, "unit": "nM"}, {"measurement": "Imax", "setting": "[6]", "value": 99.8, "unit": "%"}]}
